Data from ChEMBL document CHEMBL1154750 (J Med Chem, 2010).

Key:
[1] = biological target: Neuraminidase (Influenza A virus (A/Puerto Rico/8/1934(H1N1)), UniProt P03468); assay: Inhibition of Influenza Virus A/PR/8/34 neuraminidase chemiluminescence-based enzyme inhibition assay
Summary of the method: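 Chemiluminescent NA assay using NA-Star 1,2-dioxetane sialic acid substrate. Virus culture supernatant was serially 2-fold diluted in NA-Star buffer, and the dilution giving 40:1 signal-to-noise was used. Compound was preincubated with virus for 20 min at 37 C, then substrate (1:500) was added for 30 min at room temperature. Mean of six untreated virus controls set to 100%. IC50 from n = 3 assays, triplicate wells.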

Neuraminidase [2] = biological target: T1, Neuraminidase (Influenza A virus, UniProt B4URF0); assay: Inhibition of Influenza Virus A/Potsdam/15/81 (H1N1) neuraminidase
T1 sequence (B4URF0 whole entry): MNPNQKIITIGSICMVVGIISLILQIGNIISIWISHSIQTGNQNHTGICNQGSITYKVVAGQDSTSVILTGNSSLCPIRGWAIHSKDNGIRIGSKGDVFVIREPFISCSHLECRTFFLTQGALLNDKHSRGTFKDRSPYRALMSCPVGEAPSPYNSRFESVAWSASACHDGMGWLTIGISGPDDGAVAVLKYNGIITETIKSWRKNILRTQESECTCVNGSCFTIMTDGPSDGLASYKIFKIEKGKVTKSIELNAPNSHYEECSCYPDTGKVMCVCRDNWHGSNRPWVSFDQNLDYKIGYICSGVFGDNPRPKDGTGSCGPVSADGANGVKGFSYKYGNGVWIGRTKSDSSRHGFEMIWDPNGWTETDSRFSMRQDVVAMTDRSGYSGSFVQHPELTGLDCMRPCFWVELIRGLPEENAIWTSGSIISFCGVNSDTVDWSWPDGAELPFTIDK

Neuraminidase [3] = biological target: T1, Neuraminidase; assay: Inhibition of Influenza Virus A/Belzig/2/01 (H1N1) neuraminidase; set-up: species or system Influenza A virus (A/swine/Belzig/2/2001(H1N1))
Summary of the method: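 Swine H1N1 NA assayed by NA-Star chemiluminescence. Compound was mixed with the diluted virus supernatant (dilution giving 40:1 signal-to-noise) for 20 min at 37 C, then substrate (1:500) was added for 30 min at room temperature. Activity relative to six untreated virus controls; IC50 from one assay, each concentration in triplicate.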

Neuraminidase [4] = biological target: T1, Neuraminidase; assay: Inhibition of Influenza Virus A/Horneburg/IDT7489/08 (H1N1) neuraminidase
Summary of the method: (§1)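 Swine H1N1 isolate NA measured by NA-Star chemiluminescence. The virus supernatant dilution giving 40:1 signal-to-noise was incubated with compound for 20 min at 37 C, then dioxetane sialic acid substrate (1:500) was added for 30 min at room temperature. Six untreated virus controls set to 100%. IC50 from n ≥ 4 assays, triplicate wells.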

Neuraminidase [5] = biological target: T1, Neuraminidase; assay: Inhibition of Influenza Virus A/Brest/IDT7490/08 (H1N1) neuraminidase; summary of the method: as §1
Influenza A virus = assay: Antiviral activity against Influenza A virus (A/Puerto Rico/8/34(H1N1)) in MDCK cells assessed as reduction in plaque number by plaque reduction assay; settings: A/Puerto Rico/8/1934(H1N1)
[6] = Cytotoxicity against MDCK cells; format: cell-based, Canis lupus familiaris; settings: dog
Summary of the method: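 Confluent 3-day-old MDCK monolayers in EMEM with 10% FBS were exposed to serial 2-fold dilutions (triplicate) for 72 h at 37 °C, 5% CO2. Cells were fixed and stained with crystal violet-formalin, dye was extracted, and OD was read at 550/630 nm. Viability is given relative to six mock-treated controls. CC50 comes from the mean dose-response curve of two independent assays.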

Chain of Neuraminidase (Influenza A virus (A/Puerto Rico/8/1934(H1N1)), UniProt P03468) (P03468 whole entry): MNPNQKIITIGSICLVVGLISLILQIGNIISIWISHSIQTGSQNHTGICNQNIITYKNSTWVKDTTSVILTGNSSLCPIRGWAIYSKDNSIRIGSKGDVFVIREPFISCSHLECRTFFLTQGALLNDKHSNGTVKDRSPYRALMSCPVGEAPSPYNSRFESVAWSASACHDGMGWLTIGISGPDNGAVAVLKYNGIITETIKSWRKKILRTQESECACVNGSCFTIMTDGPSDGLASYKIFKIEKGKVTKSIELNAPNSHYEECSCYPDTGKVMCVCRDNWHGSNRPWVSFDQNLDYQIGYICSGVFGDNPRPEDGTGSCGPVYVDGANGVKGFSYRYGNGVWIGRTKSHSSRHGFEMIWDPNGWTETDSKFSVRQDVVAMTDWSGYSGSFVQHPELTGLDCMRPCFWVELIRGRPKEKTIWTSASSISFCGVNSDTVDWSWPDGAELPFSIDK

Compound	IC50 [1] [µM]	also measured
O[C@@H](CC/C=C/c1ccccc1)CCc1ccccc1	4.13	–
O=C(/C=C/C=C/c1ccccc1)CCc1ccccc1	6.1	–
O=C(/C=C(O)\C=C\c1ccccc1)CCc1ccccc1	4.67	–
O[C@@H](CCc1ccccc1)C[C@H](O)/C=C/c1ccccc1	29.8	–
CC(C)=CCC/C(C)=C/CC/C(C)=C/CO [FARNESOL]	81.4	–
O=C(CCc1ccccc1)C[C@@H]1C[C@@H](c2ccccc2)c2c(cc(/C=C/c3ccccc3)oc2=O)O1 [KATSUMADAIN A]	1.05	IC50 (Neuraminidase [2]): 0.00073 µM; IC50 (Neuraminidase [3]): 0.00059 µM; IC50 (Neuraminidase [4]): 0.00111 µM; IC50 (Neuraminidase [5]): 0.00164 µM; IC50 (Influenza A virus): 11.8 µM; CC50 [6]: 66.9 µM
